Results pooled from the literature.
Sample: plasma

The C0 of `CC[C@H](C)[C@H](NC(=O)[C@H](Cc1ccccc1)NC(=O)[C@H](CCC(=O)O)NC(=O)[C@H](CCCCN)NC(=O)[C@H](C)NC(=O)[C@H](C)NC(=O)[C@H](CCC(N)=O)NC(=O)CNC(=O)[C@H](CCC(=O)O)NC(=O)[C@H](CC(C)C)NC(=O)[C@H](Cc1ccc(O)cc1)NC(=O)[C@H](CO)NC(=O)[C@H](CO)NC(=O)[C@@H](NC(=O)[C@H](CC(=O)O)NC(=O)[C@H](CO)NC(=O)[C@@H](NC(=O)[C@H](Cc1ccccc1)NC(=O)[C@@H](NC(=O)CNC(=O)[C@H](CCC(=O)O)NC(=O)[C@H](C)NC(=O)N(N)Cc1c[nH]cn1)[C@@H](C)O)[C@@H](C)O)C(C)C)C(=O)N[C@@H](C)C(=O)N[C@@H](Cc1c[nH]c2ccccc12)C(=O)N[C@@H](CC(C)C)C(=O)N[C@H](C(=O)N[C@@H](CCCNC(=N)N)C(=O)NCC(=O)N[C@@H](CCCNC(=N)N)C(=O)NCC(=O)O)C(C)C` is reported as 37700 ng/mL (male CD-1 mouse; intravenous; 1 mg/kg; single dose).
`N=C(N)NCCC[C@H](NC(=O)[C@H](Cc1ccccc1)NC(=O)[C@H](CCC(N)=O)NC(=O)OCc1ccccc1)C(=O)c1nccs1` has a clearance of 70.2 mL/min/kg (female C57BL/6 mouse; intravenous; 5 mg/kg).
`CC[C@H](C)[C@@H]1NC(=O)[C@@H]2CCCN2C(=O)[C@H](CC(C)C)NC(=O)[C@H](CC(C)C)NC(=O)CNC(=O)[C@@H](NC(=O)[C@@H](NC(=O)[C@H](CC(=O)O)NC(=O)CNC(=O)[C@@H](NC(=O)[C@H](C)NC(=O)CNC(=O)[C@H](CCCCN)NC(=O)[C@H](CC(C)C)NC(=O)[C@H](CC(C)C)NC(=O)[C@H](CCCCN)NC(=O)CNC(=O)[C@@H](NC(=O)[C@@H](N)CC(C)C)C(C)C)C(C)C)C(C)C)CSSC[C@@H](C(=O)O)NC1=O` gave a C0 of 3190 ng/mL (female C57BL/6 mouse; intravenous; 10 mg/kg; single dose).
With `CC[C@H](C)CCCCC(=O)N[C@@H](CCN)C(=O)N[C@H](C(=O)N[C@@H](CCN)C(=O)N[C@H]1CCNC(=O)[C@H]([C@@H](C)O)NC(=O)[C@H](CCN)NC(=O)[C@H](CCN)NC(=O)[C@H](CC(C)C)NC(=O)[C@@H](CC(C)C)NC(=O)[C@H](CCN)NC1=O)[C@@H](C)O` the Tmax was 2.67 h (male Sprague-Dawley rat; subcutaneous; 10 mg/kg).
For `C[C@@H](O)[C@@H]1NC(=O)CNC(=O)[C@H](Cc2c[nH]cn2)NC(=O)[C@H](Cc2c[nH]c3ccccc23)NC(=O)[C@H](CC(N)=O)NC(=O)CNC(=O)C[C@@H](C(=O)N[C@@H](Cc2c[nH]c3ccccc23)C(=O)N[C@@H](Cc2ccccc2)C(=O)N[C@@H](Cc2ccccc2)C(=O)N[C@@H](CC(N)=O)C(=O)N[C@@H](Cc2ccc(O)cc2)C(=O)N[C@@H](Cc2ccc(O)cc2)C(=O)N[C@@H](Cc2c[nH]c3ccccc23)C(=O)O)NC(=O)[C@@H]2CCCN2C(=O)[C@H](CO)NC1=O`, the clearance was 1.34 mL/min/kg (mouse; intravenous; 3 mg/kg).
For `CC(C)=CCC[C@](C)(O[C@@H]1O[C@H](CO)[C@@H](O)[C@H](O)[C@H]1O)[C@H]1CC[C@]2(C)[C@@H]1[C@H](O)C[C@@H]1[C@@]3(C)CC[C@H](O)C(C)(C)[C@@H]3CC[C@]12C`, the clearance was 0.46 L/h (mouse; intravenous; 2 mg/kg).
The Cmax of `CC(=O)c1c(C)c2cnc(Nc3ccc(C4CCN(CCS(C)(=O)=O)CC4)cn3)nc2n(C2CCCC2)c1=O` is reported as 98.5 ng/mL (male beagle dog; oral; 6 mg/kg; multiple doses).
For `CC(C)[C@]12O[C@H]1[C@@H]1O[C@]13[C@]1(O[C@H]1C[C@H]1C4=C(CC[C@@]13C)C(=O)OC4)[C@@H]2O`, the clearance was 20.5 mL/min/kg (SCID mouse; intravenous; 0.6 mg/kg).
